The M2OR odorant receptor database

Tests used:
Settings in all cases: stereoisomer not certain
[1] = biological target: OR51A4 (Homo sapiens) (UniProt Q8NGJ6)
Summary of the method: (§1)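 Values were gathered from published papers (main text and supplementary material), with extra details requested from the original authors when needed, and checked for typos and inconsistencies. Each receptor–molecule pair is called responsive (active) if the original authors judged the measured signal statistically different from baseline, and non-responsive (inactive) otherwise. Assay methods varied by source, often transient mammalian cell-line luciferase assays. Recorded details include cell line, G-protein, co-transfected protein and tags.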

[2] = biological target: OR51A7 (Homo sapiens) (UniProt Q8NH64)
Summary of the method: as §1

[3] = biological target: OR51B2 (Homo sapiens) (UniProt Q9Y5P1)
Summary of the method: as §1

[4] = biological target: OR51B4 (Homo sapiens) (UniProt Q9Y5P0)
Summary of the method: as §1

[5] = biological target: OR51B6 (Homo sapiens) (UniProt Q9H340)
Summary of the method: as §1

[6] = biological target: OR51D1 (Homo sapiens) (UniProt Q8NGF3)
Summary of the method: as §1

[7] = biological target: OR51E1 (Homo sapiens) (UniProt Q8TCB6)
Summary of the method: as §1

Measured: odorant receptor agonist call

OR51A7 (Homo sapiens), sequence (Q8NH64 whole entry): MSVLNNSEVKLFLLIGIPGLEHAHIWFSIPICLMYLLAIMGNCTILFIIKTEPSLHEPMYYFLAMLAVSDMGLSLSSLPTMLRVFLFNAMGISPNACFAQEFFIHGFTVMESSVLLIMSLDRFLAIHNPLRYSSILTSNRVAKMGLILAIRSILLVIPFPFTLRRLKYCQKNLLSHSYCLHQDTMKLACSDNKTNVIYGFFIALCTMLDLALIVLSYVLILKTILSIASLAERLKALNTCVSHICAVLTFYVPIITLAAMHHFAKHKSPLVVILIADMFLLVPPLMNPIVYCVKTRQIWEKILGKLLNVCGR
OR51B4 (Homo sapiens), sequence (Q9Y5P0 whole entry): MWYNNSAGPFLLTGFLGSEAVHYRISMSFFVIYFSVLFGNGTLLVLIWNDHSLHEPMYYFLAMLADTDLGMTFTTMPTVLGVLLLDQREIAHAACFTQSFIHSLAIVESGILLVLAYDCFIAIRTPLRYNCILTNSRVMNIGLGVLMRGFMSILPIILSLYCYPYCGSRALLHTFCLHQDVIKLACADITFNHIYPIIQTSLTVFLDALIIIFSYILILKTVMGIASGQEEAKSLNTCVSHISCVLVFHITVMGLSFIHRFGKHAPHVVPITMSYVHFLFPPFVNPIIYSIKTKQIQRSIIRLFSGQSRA
OR51A4 (Homo sapiens), sequence (Q8NGJ6 whole entry): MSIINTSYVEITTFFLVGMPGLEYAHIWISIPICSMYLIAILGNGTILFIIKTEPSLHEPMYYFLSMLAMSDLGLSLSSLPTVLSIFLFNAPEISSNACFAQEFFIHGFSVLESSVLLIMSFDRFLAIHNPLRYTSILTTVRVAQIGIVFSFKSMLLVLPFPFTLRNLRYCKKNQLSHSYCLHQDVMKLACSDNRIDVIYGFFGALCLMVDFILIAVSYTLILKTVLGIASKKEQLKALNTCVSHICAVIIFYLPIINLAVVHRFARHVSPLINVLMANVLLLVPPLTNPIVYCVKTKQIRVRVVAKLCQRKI
OR51B2 (Homo sapiens), sequence (Q9Y5P1 whole entry): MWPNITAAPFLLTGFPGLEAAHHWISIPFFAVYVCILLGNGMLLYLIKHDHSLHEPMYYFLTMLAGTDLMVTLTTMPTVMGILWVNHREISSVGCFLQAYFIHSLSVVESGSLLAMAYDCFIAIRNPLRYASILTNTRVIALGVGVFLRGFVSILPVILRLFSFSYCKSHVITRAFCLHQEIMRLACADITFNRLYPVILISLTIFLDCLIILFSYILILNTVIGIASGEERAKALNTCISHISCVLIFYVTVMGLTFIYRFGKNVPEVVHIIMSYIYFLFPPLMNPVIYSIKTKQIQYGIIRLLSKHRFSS
OR51D1 (Homo sapiens), sequence (Q8NGF3 whole entry): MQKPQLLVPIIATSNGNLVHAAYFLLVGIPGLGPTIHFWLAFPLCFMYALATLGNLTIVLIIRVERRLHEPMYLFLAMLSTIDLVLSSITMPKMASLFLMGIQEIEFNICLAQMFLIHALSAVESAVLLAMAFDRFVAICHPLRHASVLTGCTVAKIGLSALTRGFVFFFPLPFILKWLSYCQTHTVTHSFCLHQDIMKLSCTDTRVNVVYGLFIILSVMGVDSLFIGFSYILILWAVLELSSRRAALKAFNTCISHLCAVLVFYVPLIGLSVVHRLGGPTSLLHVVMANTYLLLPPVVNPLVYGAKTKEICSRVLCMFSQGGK
OR51B6 (Homo sapiens), sequence (Q9H340 whole entry): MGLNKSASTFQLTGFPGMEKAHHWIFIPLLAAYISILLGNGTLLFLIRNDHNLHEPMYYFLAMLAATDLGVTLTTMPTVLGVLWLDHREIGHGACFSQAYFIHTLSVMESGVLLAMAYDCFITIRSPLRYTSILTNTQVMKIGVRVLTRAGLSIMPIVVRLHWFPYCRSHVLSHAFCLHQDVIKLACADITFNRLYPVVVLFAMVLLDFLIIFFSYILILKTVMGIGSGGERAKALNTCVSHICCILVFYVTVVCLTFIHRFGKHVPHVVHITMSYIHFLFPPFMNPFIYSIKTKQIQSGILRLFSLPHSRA
OR51E1 (Homo sapiens), sequence (Q8TCB6 whole entry): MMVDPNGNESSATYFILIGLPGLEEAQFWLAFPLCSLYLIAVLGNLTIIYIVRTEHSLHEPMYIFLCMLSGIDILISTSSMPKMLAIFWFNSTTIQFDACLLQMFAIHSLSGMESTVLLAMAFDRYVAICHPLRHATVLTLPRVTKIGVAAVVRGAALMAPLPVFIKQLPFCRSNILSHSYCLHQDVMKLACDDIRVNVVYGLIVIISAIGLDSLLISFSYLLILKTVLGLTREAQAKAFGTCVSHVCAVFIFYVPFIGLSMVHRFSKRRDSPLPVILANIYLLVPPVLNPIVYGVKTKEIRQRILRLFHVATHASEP

Cc1c([N+](=O)[O-])c(C)c([N+](=O)[O-])c(C(C)(C)C)c1[N+](=O)[O-]
not listed: [7]
inactive: all other assays above

C=CCOC(=O)Cc1ccccc1
inactive: all assays above
